Bioassay records deposited in PubChem by Sanford-Burnham Center for Chemical Genomics.
Shown are actives, neighbours in structure and some others; about 2.3% of the full set was active somewhere.
Scp1 inh = inhibitors of human Scp-1 phosphatase | 0.88% of 340,000 active | Recombinant Scp1, phosphopeptide, malachite green phosphate absorbance | inhibition, % at 20 µM | Q9GZU7 | AID 493091;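 active = inhibition above about 50% at 20 µM, limit read from the data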;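 also: plate controls were DMSO wells with enzyme for no effect and wells lacking enzyme for full effect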
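System: SCP-1 catalytic domain; Reagent: Phospho 17-mer peptide substrate; Doses: one concentration, 20 µM, with 1.0% DMSO; Incubation: 45 min room-temperature reaction, 5 min colour, 30 min stabiliser; Signal: Phosphate-binding colour reagent, absorbance read at 630 nm.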
LMPTP inh = LMPTP (human) inhibition. P24666. recombinant LMPTP-A, OMFP fluorogenic substrate, fluorescence intensity. inhibition, % at 20 µM. 0.22% of 360,000 active;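 active = compounds that cut the enzyme signal by at least half of the control window in the single-dose screen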;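 also: plate controls were DMSO wells with enzyme plus substrate for no effect and substrate without enzyme for full effect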
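Test system: LMPTP-A phosphatase enzyme; input: 0.625 nM LMPTP-A final; reagent: OMFP substrate, 400 µM final; compound dosing: 20 µM single dose, 3% DMSO; incubation: 50 min dark incubation at room temperature; measured by: endpoint fluorescence intensity from OMFP dephosphorylation; measure: % inhibition relative to no-enzyme and uninhibited control wells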
STEP block = STEP (human) phosphatase inhibition; P54829; recombinant STEP, OMFP fluorogenic substrate, fluorescence; inhibition, % at 20 µM; 0.25% of 360,000 active; AID 588621;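 active = inhibition at 20 µM, scaled per plate between control wells, above about 37%, limit read from the data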;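 also: 0% = DMSO with enzyme and substrate and 100% = substrate only without enzyme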
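System: STEP (striatal-enriched tyrosine phosphatase) enzyme, cell-free; medium: Bis-Tris pH 6.0 buffer with DTT, detergent; dosing: 20 µM, 1% DMSO; times: reaction 20 min, ambient temperature; detection: fluorescence, 480/540 nm; read-out basis: normalized % inhibition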
DNMT1 block = blocks human DNA methyltransferase DNMT1. P26358. DNMT1 molecular beacon, Hinp1I cleavage, fluorescence. inhibition (reported as % activation of signal), % at 10 µM. 0.83% of 360,000 active; in the data active = inhibition above about 50%
Target sequence (P26358 504-1616 limits assumed): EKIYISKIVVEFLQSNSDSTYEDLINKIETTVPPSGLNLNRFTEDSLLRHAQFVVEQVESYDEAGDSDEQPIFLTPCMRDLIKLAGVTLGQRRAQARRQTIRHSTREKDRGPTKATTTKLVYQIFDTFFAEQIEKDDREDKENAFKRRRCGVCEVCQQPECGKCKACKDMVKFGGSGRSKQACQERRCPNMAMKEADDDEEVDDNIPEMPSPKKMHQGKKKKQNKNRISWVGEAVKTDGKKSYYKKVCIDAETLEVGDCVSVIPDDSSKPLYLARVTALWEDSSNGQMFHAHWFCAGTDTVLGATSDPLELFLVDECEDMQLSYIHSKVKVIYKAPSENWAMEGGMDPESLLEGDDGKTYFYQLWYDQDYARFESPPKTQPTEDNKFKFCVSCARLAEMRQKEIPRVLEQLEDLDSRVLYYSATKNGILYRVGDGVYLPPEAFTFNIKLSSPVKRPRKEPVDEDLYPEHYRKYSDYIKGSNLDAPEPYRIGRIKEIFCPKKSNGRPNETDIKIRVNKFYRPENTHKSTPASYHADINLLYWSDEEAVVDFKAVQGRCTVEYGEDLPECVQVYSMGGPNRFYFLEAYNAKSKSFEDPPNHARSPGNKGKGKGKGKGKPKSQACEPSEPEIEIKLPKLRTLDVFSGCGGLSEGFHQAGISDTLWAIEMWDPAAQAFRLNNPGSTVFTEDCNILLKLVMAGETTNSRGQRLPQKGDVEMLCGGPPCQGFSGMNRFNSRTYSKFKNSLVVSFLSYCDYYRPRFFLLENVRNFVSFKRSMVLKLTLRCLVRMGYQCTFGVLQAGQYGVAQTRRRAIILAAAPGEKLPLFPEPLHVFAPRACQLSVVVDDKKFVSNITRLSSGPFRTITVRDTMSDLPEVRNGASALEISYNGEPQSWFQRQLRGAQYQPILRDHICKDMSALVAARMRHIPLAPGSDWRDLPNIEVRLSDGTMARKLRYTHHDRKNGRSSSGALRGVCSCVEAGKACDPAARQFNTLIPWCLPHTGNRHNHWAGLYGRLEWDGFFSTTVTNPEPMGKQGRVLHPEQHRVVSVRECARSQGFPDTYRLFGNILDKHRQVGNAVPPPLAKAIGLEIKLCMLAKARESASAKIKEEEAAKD
NadD inh = NadD (S. aureus) enzyme inhibition | purified NadD enzyme, colorimetric absorbance read-out | inhibition, % at 20 µM | 0.78% of 360,000 active | AID 602399; in the data active = inhibition above about 26%
SUMO1-SIM PPI = SUMO1-SIM interaction modulation; P63165; inhibition, % at 20 µM; 0.33% of 360,000 active; SUMO1 binding to a labelled peptide, TR-FRET, 1 h; in the data active = inhibition above about 37%
Scp1 confirm = confirmation of human Scp-1 phosphatase inhibitors; shares compounds with Scp1 inh; recombinant SCP-1 catalytic domain, phosphate release, malachite green absorbance; inhibition, % at 20 µM; 61% of 2,500 active; AID 540281;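 also: plate controls were DMSO with enzyme for no effect and buffer wells lacking enzyme for full effect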
MG interference = colorimetric interference in Scp-1 counter-screen; apparent inhibition (interference), % at 20 µM; shares compounds with Scp1 inh; AID 540313; 2,500 tested, under 10 active; Colorimetric interference counterscreen, malachite green absorbance 630 nm;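 also: compounds added after enzyme reaction finished so only phosphate colour detection is probed; plate controls were DMSO wells with completed Scp-1 reaction for no effect and substrate wells lacking enzyme for full effect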
Scp-1 Tm shift = Scp-1 (human) binding by thermal shift; Recombinant SCP1, Sypro Orange thermal shift Tm; thermal shift relative to vanadate control, % at 40 µM; AID 540329; 25% of 1,500 active; shares compounds with Scp1 inh;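 active = substances whose mean melting-temperature shift, as a percentage of the reference inhibitor's shift, reaches about 5.3%, limit read from the data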;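 also: 0% = Tm of DMSO wells and 100% = Tm with sodium orthovanadate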
* = called active by the depositor; / = no result given.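 The calls were made as follows, unless noted: active = inhibition of at least 30% at 20 µM; inactive = the rest.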

SMILES	Scp1 inh	LMPTP inh	STEP block	DNMT1 block	NadD inh	SUMO1-SIM PPI	Scp1 confirm	MG interference	others
Cc1cccc(NC(=O)CNC(=O)c2ccc3nc[nH]c3c2)c1C	67.6*	3.3	-0.8	10.7	-2.7	-0.3	50.6*	-3.2	Scp-1 Tm shift=-1.2
Cc1nnc(NC(=O)c2cc(-c3ccncc3)nc3c(C)cccc23)s1	-1.3	0.2	5.5	-0.1	21.9	3.5	/	/
CN(C)CC(C)(C)CNS(=O)(=O)c1ccc(Cl)cc1	-0.7	-1.8	4.5	-1.8	-0.6	3.5	/	/
O=C1c2ccccc2C(=O)C1c1nccc2ccccc12	-0.6	1.3	5.2	41.2	3.1	30.8	/	/
COc1ccc(OC)c(-c2cnc(OC(C)(C)C)nc2OC(C)(C)C)c1	-6.0	-1.6	-2.6	1.4	-2.4	4.6	/	/
NC(=O)C1CCN(C(=O)c2cccc3ccccc23)CC1	-6.5	-0.8	0.8	-0.2	-2.0	3.8	/	/
COc1ccc(CN(C)S(=O)(=O)c2nnc(NC(=O)c3cccc(OC)c3)s2)cc1	-5.5	-0.8	-1.8	-5.3	1.6	-16.8	/	/
CSc1ccc(NC(=O)Nc2ccc(C(=O)NCC(=O)O)cc2)cc1	52.0*	38.7	11.0	14.6	-3.0	9.6	35.9*	-20.8	Scp-1 Tm shift=6.0*
COc1ccc(OC)c(NC(=O)CSc2ncnc3sc(C)cc23)c1	79.8*	17.0	2.7	24.4	15.5	27.5	64.5*	-12.3	Scp-1 Tm shift=11.6*
CC(C)CC1NC(=O)c2cc3ccccc3cc2-n2c1nc1cc(Cl)ccc1c2=O (centres undefined)	/	-4.1	-3.1	-9.9	20.5	-5.5	/	/
CCc1nc2c(OCCn3cccc3)cccn2c1N(C)C(=O)CC(C)C	/	3.5	0.8	2.9	4.7	2.8	/	/
O=C(O)c1ccc(C[n+]2c(-c3ccccc3)csc2Nc2ccccc2)cc1	24.9	-0.4	-6.5	0.0	10.0	1.1	/	/
Cc1[nH]c(=O)nc(SCc2cccc(Cl)c2)c1C#N	-4.9	1.6	3.7	4.0	-1.5	12.5	/	/
COc1ccc(N2CCN(C(=O)Cc3ccc(S(=O)(=O)N4CCOCC4)s3)CC2)cc1	80.9*	9.9	0.0	27.8	-0.2	-1.2	69.4*	-11.8	Scp-1 Tm shift=4.5
COc1ccc(CCNC(=O)c2cnn3ccccc23)c(OC)c1OC	-3.4	-1.1	1.1	-0.3	-3.1	3.6	/	/
Cc1ccc(-c2csc3nnc(SCC(=O)Nc4nsc(-c5ccccc5)n4)n23)cc1	14.6	3.0	2.3	3.3	16.6	3.6	/	/
CCOC(=O)C1(C)CCN1C(=O)c1ccc(Cl)nc1 (centres undefined)	/	-0.4	0.6	6.8	2.0	1.6	/	/
COc1ccc(/C=N/N=C2/NC(=O)C(CC(=O)O)S2)cc1OCc1ccccc1Cl (centres undefined)	80.8*	-1.3	1.1	3.2	7.5	7.1	72.1*	-3.5	Scp-1 Tm shift=-5.3
CS(=O)(=O)c1ccc(C(=O)OCC(=O)NCc2cccs2)cc1[N+](=O)[O-]	-2.7	0.2	21.6	70.9*	1.1	-13.4	/	/
CCCCn1c(N)c(N(CCOC)C(=O)CCS(=O)(=O)c2ccc(C)cc2)c(=O)[nH]c1=O	/	-1.4	-0.5	-0.2	-7.6	1.7	/	/
O=C(Cn1c2[n+](c3ccc(C(F)(F)F)cc31)CCCCC2)Nc1ccccc1	61.6*	-1.6	-1.9	6.3	21.7	0.0	-17.5	-9.8
CCCCCCCCN1[C@@H](CC(=O)OCC)c2cc(F)ccc2S1(=O)=O	-1.3	3.3	2.9	11.5	-14.8	-1.7	/	/
CCc1oc2ccccc2c1C(=O)CCN1CCCCC1	57.5*	-0.6	1.4	3.0	-1.3	-0.7	13.9	-2.1
COc1ccc(OCCC(=O)OCC(=O)NCc2ccco2)cc1	86.0*	3.4	5.1	38.1	7.3	3.8	72.4*	-5.2	Scp-1 Tm shift=-12.2
CSc1nnc(-c2ccc(NC(=O)CCc3ccccc3)cc2)n1C	101.6*	-2.5	-3.8	7.8	13.5	0.5	-5.0	-15.6
SMILES	Scp1 inh	LMPTP inh	STEP block	DNMT1 block	NadD inh	SUMO1-SIM PPI	Scp1 confirm	MG interference	others
O=C1NC[C@H](CCCCN2C[C@H](Cc3ccccc3)N(Cc3ccccc3)C(=O)C2=O)N(CCc2ccccc2)C1=O	/	-1.0	/	/	7.8	2.4	/	/
CCOC(=O)c1c(S(=O)(=O)NCC2CCN(CCc3cccs3)CC2)c(C)n(C)c1C	3.1	-0.2	2.2	1.8	3.8	-1.8	/	/
COc1ccc(C(CNS(=O)(=O)c2ccc(NC(C)=O)c(OC)c2)N2CCCCC2)cc1 (centres undefined)	50.2*	0.1	-0.3	4.1	-1.5	-5.8	-16.0	-17.5
COc1cc(C)c2sc3ccccc3c(=O)c2c1NCCN(C)C	/	-0.9	0.8	38.1	-0.5	-66.2	/	/
Cc1ccc(-c2nc3ccccc3n2C(C(=O)NC(C)(C)C)C2CC2)cc1 (centres undefined)	/	-0.8	/	/	/	5.5	/	/
Cc1cc(/C=C2/C(=N)N3C(=NC2=O)SN=C3S(C)(=O)=O)c(C)n1-c1ccccc1F	-0.8	1.9	-1.0	-1.1	9.8	-15.2	/	/
C=CCNC(=O)c1c(Br)cnn1-c1ccc(C)cc1	-6.4	1.8	-0.9	-0.2	-4.0	-13.5	/	/
CCOC(=O)CC(NC(=O)Cn1nnc(-c2ccccc2F)n1)c1ccccc1Cl (centres undefined)	-4.7	0.2	1.2	3.3	-5.4	-3.1	/	/
Cc1ccsc1/C=N/NC(=O)c1sccc1C	-7.5	-2.1	-3.5	-2.4	-2.3	-4.0	/	/
Cc1cc(O)c(C(=O)Nc2cccc(Cl)c2)c(=O)n1C	0.2	-0.5	-1.3	0.2	-6.8	0.5	/	/
CC(=O)Nc1ccc2c(O)cc(S(=O)(=O)O)cc2c1	58.7*	30.9	23.3	27.7	-0.8	7.3	46.3*	-14.2	Scp-1 Tm shift=-0.1
CC(C)(C)c1cc(-c2csc(Nc3ccccc3)[n+]2Cc2ccc(C(=O)O)cc2)cc(C(C)(C)C)c1O	17.4	1.3	11.9	18.7	66.5*	41.9*	/	/
COc1ccc(CCNC(=O)c2ccc3c(=O)n(Cc4ccco4)c(=S)[nH]c3c2)cc1OC	58.2*	3.5	3.9	-7.1	22.6	10.7	-14.1	-16.7
Cc1cccc(NC(=O)COc2ccc(/C=C\c3[nH]c(=O)[nH]c(=O)c3[N+](=O)[O-])cc2)c1	78.7*	55.2*	20.6	13.3	22.7	19.9	73.7*	-14.0	Scp-1 Tm shift=5.5*
